UPR CHOP act – activators of apoptotic CHOP UPR arm, primary screen, cell-based, CHO-CHOP luciferase reporter, luminescence, uHTS; UPR activation; percent of tunicamycin response over DMSO baseline; activation, % at 10 µM; actives 0.34% (n = 330,000); AID 449763, 2010;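 active means at 10 µM dose, activation of 40% or more, normalized to positive control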;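 further: 100% = tunicamycin at 10 µg/mL and 0% = DMSO alone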
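System: CHO-CHOP luciferase reporter cell line | Buffer or medium: F12 medium containing 10% fetal bovine serum | Doses: One dose, 10 µM in 0.5% DMSO | Times: 6 h compound exposure at 37 °C after overnight seeding | Signal: Luciferase luminescence | Read-out: % activation vs tunicamycin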
Cardio protect – cardioprotection against H2O2-induced cell death, primary screen, uHTS, H9c2 cells, ATPLite luminescence. H9c2 cardiomyocytes, H2O2 injury protection, 2 h. protection from H2O2 cell death, % at 20 µM. actives 0.63% (n = 360,000);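 active means compounds giving at least 50% protection of heart cells from peroxide-induced death in the single-dose screen, raw or plate-pattern-corrected value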;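 further: 0% = DMSO wells with peroxide and 100% = DMSO wells without peroxide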
CHOP inhibitor – inhibitors of CHOP promoter induction, primary screen, cell-based, unfolded protein response, luciferase reporter; inhibition, % at 10 µM; actives 3.8% (n = 220,000); AID 2732, 2010; CHO-K1 CHOP-promoter luciferase, tunicamycin-induced, 15-18 h;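 active means compounds that reduced the stress-induced luciferase reporter signal by more than about 70% of percent inhibition, limit read from the data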;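 further: 0% = tunicamycin plus vehicle and 100% = wells without tunicamycin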
hiPSC survival – enhancers of single-cell hiPSC survival, primary screen, ATPlite luminescence | survival enhancement, % at 20 µM | actives 0.044% (n = 360,000) | 100% = ROCK inhibitor wells, 0% = DMSO; in the data active means survival enhancement above about 18%;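 further: cells exposed to compounds for 16 hours before the ATP read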
UPR XBP1 act – activators of adaptive XBP1 UPR arm, primary screen, cell-based, CHO-XBP1 luciferase reporter, luminescence, uHTS; actives 0.33% (n = 330,000); activation, % at 20 µM; IRE1-XBP1 UPR activation; percent of tunicamycin response, DMSO as zero;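 active means versus positive control, 20 µM dose yields 30% or more activation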;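 further: 100% = tunicamycin at 10 µg/mL and 0% = DMSO only wells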
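incubation = overnight seeding at 37 °C, 6 h compound treatment at 37 °C | assay system = CHO-XBP1 cells stably carrying IRE1-XBP1-driven luciferase reporter | input = 1000 cells per well | detection = luciferase luminescence | dosing = single point, 20 µM final compound, 1% DMSO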
* marks the source's active call; other numbers are inactive results; x = no result given. The entries come from a sample that favours hits as a whole.

SMILES	UPR CHOP act	Cardio protect	CHOP inhibitor	hiPSC survival	UPR XBP1 act
CC1=C(C(=O)OCc2ccccc2)C(c2cccnc2)c2c(n(C)c(=O)n(C)c2=O)N1 (stereo not given)	-1	8	85*	-1	0
O=[N+]([O-])c1ccc(/C=C/C2=NN(c3ccccc3)C(c3ccco3)C2)o1 (stereo not given)	x	-15	3	0	x
CCOC(=O)C1(C)CCCN(C(=O)c2cc(OC)c(OC)c(OC)c2)C1 (stereo not given)	x	-2	x	-1	x
COC(=O)c1cc(CN2CCN(c3ccccc3C)CC2)ccc1O	-3	-5	72*	-1	-2
Cc1cccc(NC(=O)c2cc([N+](=O)[O-])ccc2NC2CCCCC2)c1	3	-16	73*	0	1
Cc1cc(C)nc(SCC(=O)Nc2ccc(N3CCOCC3)c(Cl)c2)n1	2	-37	x	-2	-3
CC(=O)NC(c1ccc(F)c(F)c1)c1nc(-c2ccc3c(c2)OCO3)cs1 (stereo not given)	x	-3	x	-1	x
Cc1cccc(C(O)c2cnc(C)n2Cc2ccccc2)c1 (stereo not given)	x	-3	x	1	x
COc1ccc(CNC(=O)c2nc(S(=O)(=O)Cc3ccccc3)ncc2Cl)cc1	164*	-18	x	-1	-8
O=C(CN1CC(=O)Oc2ccccc21)OCC(=O)c1ccc(Br)cc1	-1	57*	x	2	-2
C[C@@H]1CN([C@@H](C)CO)S(=O)(=O)c2ccc(C#CC(C)(C)O)cc2O[C@H]1CN(C)C(=O)C1CCCCC1	x	16	x	0	x
CCc1ccc(NC(=S)N2CCN(c3cccc(OC)c3)CC2)cc1	0	4	72*	-1	-2
CC(O)(c1cccc(F)c1)c1nc(-c2cnc3ccccc3c2)cs1 (stereo not given)	x	-4	x	3	x
COc1cccc(-c2cnc3c(NC(C)=O)cc(-c4cccc(NS(C)(=O)=O)c4)cn23)c1	x	63*	x	1	x
CCn1c(/C=C/c2c[nH]c3ccccc23)nc2ccccc2c1=O	7	8	46	1	15
O=[N+]([O-])c1cc2c(cc1/C=N/n1cnnc1)OCO2	-1	8	6	-2	3
O=C(NCc1ccccc1)c1cc(C2COCCN2S(=O)(=O)c2cccs2)on1 (stereo not given)	x	-1	x	0	x
C[C@@H]1Cc2[nH][nH]c(=O)c2[C@H](C)O1	x	x	x	-1	x
O=c1cc(NCc2ccco2)[nH]c(=O)n1-c1ccc(Br)cc1	-1	3	82*	1	-3
COc1cccc(/C=N/NC(=O)c2[nH]c(C)c(C(=O)N/N=C/c3cccc(OC)c3)c2C)c1	4	56*	24	-1	1
O=C1c2ccccc2S(=O)(=O)c2cc(N3CCN(C(=O)c4ccccc4)CC3)ccc21	1	x	x	x	4
Cc1cc(NC(=O)C2CC2)n(-c2nc3ccccc3s2)n1	1	-4	10	0	-3
COc1ccccc1-c1nc(-c2ccc(Br)o2)no1	2	-17	73*	-1	3
CCn1cc(C(=O)O)c(=O)c2cc(F)c(N3CCNC(C)C3)c(F)c21 (stereo not given)	x	x	-11	x	x
COc1ccccc1N1CCN(/N=C/c2cccc(Cl)c2)CC1	5	-11	x	0	-2
SMILES	UPR CHOP act	Cardio protect	CHOP inhibitor	hiPSC survival	UPR XBP1 act
CCC1NC(=O)c2cc3ccccc3cc2-n2c1nc1ccc(F)cc1c2=O (stereo not given)	x	4	x	3	x
COc1cc2ccnc(C=O)c2cc1OC	x	56*	x	-2	x
O=C(CSc1nc2nn(-c3ccccc3)c(=O)c-2c2n1CCCCC2)c1ccc(OC(F)F)cc1	2	6	x	0	1
CCOC(=O)[C@]12CCC=C1N(Cc1ccco1)C(=O)[C@H](CC(=O)NCC13CC4CC(CC(C4)C1)C3)C2	x	x	x	2	x
CCOC(=O)c1ccccc1NC(=O)CSc1ccc(-c2ccccn2)nn1	-1	57*	x	0	-6
Cc1cc(C(=O)CSc2nnc(-c3ccccc3)n2-c2ccccc2)c(C)n1-c1ncn[nH]1	2	-1	-9	2	0
CCOC(=O)c1cnc(-n2nc(C)cc2C)nc1NC	1	-5	-23	2	0
CC(=O)OC[C@@H]1CN(Cc2ccccc2)C[C@H](n2cnc3c(N4CCOCC4)ncnc32)O1	x	-4	x	0	x
CCOc1ccc(-c2ccc(/C=C3/C(=N)N4C=CSC4=NC3=O)o2)c([N+](=O)[O-])c1	x	-5	86*	2	x
O=C(c1cc(-c2cccc(O)c2)on1)N1CCN(C(c2ccccc2)c2ccccc2)CC1	9	-36	78*	-1	2
CCCCCCC(=O)N/N=C/c1ccc(Br)cc1	2	-9	93*	-3	-1
Nc1nc(Nc2ccc(Cl)cc2Cl)nc(C(F)(F)F)n1	3	-17	75*	0	3
N#Cc1cc2c(nc1SC1CC(=O)N(c3ccccc3)C1=O)CCC2 (stereo not given)	x	1	84*	1	x
CCCOc1ccc(S(=O)(=O)NCCCN2CCOCC2)c2ccccc12	-2	-15	71*	-1	-4
COc1ccccc1S(=O)(=O)N(C)C[C@@H]1OCc2cnnn2CCCC(=O)N([C@@H](C)CO)C[C@@H]1C	x	10	x	0	x
CC1(C)CC(=O)C=C(c2cccc(OC(=O)c3ccc(Br)cc3)c2)C1=O	x	-10	x	0	x
CCOC(=O)c1cc(CC)sc1NC(=O)c1cc(OC)c(OC)c(OC)c1	-1	16	90*	-1	2
N#Cc1c(N)[nH]c2ccc(Sc3ccccc3)cc12	x	-6	x	0	x
CC(C)(C)NC(=O)NC(=O)CN1CCN(c2ncc(C(F)(F)F)cc2Cl)CC1	-2	-10	78*	0	-3
COc1ccc(C(=O)COC(=O)Cn2[nH]c(=O)c3ccccc3c2=O)c(OC)c1	0	62*	x	0	3
Cc1cc(C)nc(N/N=C/c2cc3c(cc2[N+](=O)[O-])OCO3)n1	-2	33	27	0	-1
O=c1c2ccc(Cl)cc2[nH]c(=S)n1CCC1=CCCCC1	3	-6	84*	1	1
CC1(C(=O)NS(=O)(=O)c2ccc(F)cc2F)CCN1C(=O)CCc1ccc(Cl)cc1Cl (stereo not given)	x	0	x	2	x
FC(F)(F)c1cccc(Cc2noc(CN3CCCCC3c3ccccn3)n2)c1 (stereo not given)	-1	-5	74*	2	-1
